The structures appear in SMILES notation. Active and inactive are the calls of the source. The calls are words filed in the database; no cut-off is given here.

Data set [1] concerns Trypanosoma brucei brucei. The data set can be described thus: Antitrypanosomal activity against bloodstream form of Trypanosoma brucei brucei after 72 hrs by alamar blue assay. Format: functional. The gist of the method: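 Bloodstream-form T. b. brucei single marker S427 (S16) in HMI-9 + 10% hiFBS, seeded at 1 × 10^4 per mL. Increasing compound concentrations for 72 h at 37 °C, 5% CO2. Proliferation by alamarBlue fluorescence (ex 550/em 590 nm).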

The test system of data set [2] is Leishmania major. The data set can be described thus: Antileishmanial activity against Leishmania major MHOM/IL/80/Friedlin promastigotes after 72 hrs by MTT assay. Format: functional. In outline: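 L. major Friedlin promastigotes at 1 × 10^6 per mL, 72 h at 28 °C in modified RPMI-1640 + 10% hiFBS with increasing drug concentrations; proliferation by MTT, absorbance 540 nm.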
In general terms: Tetrazolium assays rely on reduction of a dye to a coloured formazan, in cell work by metabolically active cells.

Data set [3] has as its system MRC5. The data set is described as follows: Cytotoxicity against human MRC5 cells assessed as cell growth inhibition after 72 hrs by MTT assay. Format: cell-based. To be noted: MRC5, 72 h. The gist of the method:
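MRC5 cells in low-glucose DMEM + 10% hiFBS, seeded by trypsinization at 5000 cells/well with increasing compound concentrations. MTT read-out after 72 h at 37 °C. IC50 = 50% growth reduction versus untreated cells.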

The test system of data set [4] is Plasmodium falciparum. The data set is described as follows: Antimalarial activity against erythrocyte stage of Plasmodium falciparum 3D7 preincubated for 48 hrs followed by [3H]-hypoxanthine addition measured after 18 hrs by liquid scintillation counting. Format: functional. In outline:
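P. falciparum 3D7-infected erythrocytes (1.5% hematocrit, 0.6% parasitemia) in RPMI 1640 + 10% AB human serum, DMSO ≤0.25% final. After 48 h at 37 °C, 0.6 μCi [3H]-hypoxanthine added for 18 h. Cells harvested onto glass-fibre filters and counted by scintillation, with uninfected-erythrocyte background subtracted. IC50 = 50% growth inhibition.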

Data set [5] in a line: Selectivity index, ratio of IC50 for human MRC5 cells to IC50 for Leishmania major MHOM/IL/80/Friedlin promastigotes. Format: toxicity. The conditions noted are these: read-out: Ratio IC50. The gist of the method: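 SI is IC50(MRC-5)/IC50(parasite). L. major Friedlin promastigotes (1 × 10^6/mL) were exposed to increasing compound in modified RPMI-1640 + 10% hiFBS for 72 h at 28 °C, with MTT read at 540 nm. MRC5 cells (5000/well, low-glucose DMEM + 10% hiFBS) got increasing compound for 72 h at 37 °C, with MTT read-out. IC50 is versus untreated cells.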

Data set [6] in a line: Selectivity index, ratio of IC50 for human MRC5 cells to IC50 for bloodstream form of Trypanosoma brucei brucei. Format: toxicity. The conditions noted are these: read-out: Ratio IC50. The gist of the method: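 Ratio of IC50 in MRC-5 to IC50 in parasite. Bloodstream-form T. b. brucei single-marker S427 (1 × 10^4/mL, HMI-9 + 10% hiFBS) was exposed to increasing compound for 72 h at 37 °C, 5% CO2, with alamarBlue fluorescence (ex 550/em 590).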

Data set [7] is described as follows: Selectivity index, ratio of IC50 for human MRC5 cells to IC50 for erythrocyte stage of Plasmodium falciparum 3D7. Format: toxicity. The conditions noted are these: read-out: Ratio IC50.
In data set [8] the test system is Trypanosoma brucei. The data set can be described thus: Binding affinity to Trypanosoma brucei FT-labeled EBR1 G-quadruplex DNA at 3 uM by circular dichroism spectroscopic analysis. In outline: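 EBR1-FT quadruplex at 3 μM in 10 mM lithium cacodylate pH 7.2 with 100 mM KCl, titrated with ligand (ratio 1:0 to 1:10). Spectra recorded at 25 °C in a 1 cm cell, average of three scans at 100 nm/min, 2 nm bandwidth.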
In general terms: Circular dichroism is the unequal absorption of left and right circularly polarised light.

A short description of data set [9]: Drug localization in Trypanosoma brucei nucleus at 5 uM after 30 mins by confocal microscopic analysis. Format: ADME. The conditions noted are these: 0.5 h. The gist of the method:
(§1)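 T. brucei exposed to 5 μM compound in medium at 37 °C for 30 or 150 min. Fixed in 4% paraformaldehyde for 30 min, washed twice in cold PBS, then imaged by confocal microscopy using the compounds' intrinsic fluorescence.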

A short description of data set [10]: Drug localization in Trypanosoma brucei kinetoplast at 5 uM after 30 mins by confocal microscopic analysis. Format: ADME. To be noted: 0.5 h. The gist of the method:
as §1

The test system of data set [11] is Trypanosoma brucei. The data set is described as follows: Drug localization in Trypanosoma brucei nucleus at 5 uM after 150 mins by confocal microscopic analysis. Format: ADME. To be noted: 2.5 h. The gist of the method:
as §1

A short description of data set [12]: Drug localization in Trypanosoma brucei kinetoplast at 5 uM after 150 mins by confocal microscopic analysis. Format: ADME. To be noted: 2.5 h. In outline: as §1
For data set [13], the species on record is Danio rerio. The data set can be described thus: Acute toxicity in AB zebrafish embryo assessed as no observed effect concentration with mortality score of >20% at 100 uM after 96 hrs post-fertlization. The conditions noted are these: in vivo. The gist of the method:
(§2)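 AB-strain embryos, with abnormal ones discarded, were placed 20 per condition at 3 hpf into compound dilutions in 0.1% DMSO/E3 (0.01, 0.1, 1, 10, 100 μM) and kept at 28.5 °C to 96 hpf. Mortality was scored and LC50 fitted by sigmoidal curve. NOEC/LOEC took >20% mortality as the effect. Controls were 0.1% DMSO (triplicate) and DEAB.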

A short description of data set [14]: (§3) Acute toxicity in AB zebrafish embryo assessed as mortality after 96 hrs post-fertlization. Also on record: species or system Danio rerio. To be noted: AB, in vivo. In outline: as §2
Data set [15] has as its system human telomeric hTel G-quadruplex DNA (Homo sapiens). The data set can be described thus: Binding affinity to FT-labeled human telomeric hTel G-quadruplex DNA assessed as change in melting temperature at 2 uM at pH 7.2 by FRET melting assay.
The species entered for data set [16] is Danio rerio. The data set can be described thus: Acute toxicity in AB zebrafish embryo assessed as lowest observed effect concentration with mortality score of >20% at 100 uM after 96 hrs post-fertlization. The conditions noted are these: in vivo. In outline: as §2
Data set [17] is filed under the species Danio rerio. The data set is described as §3. The conditions noted are these: in vivo, 96 h. In outline:
as §2

For the compound `CN(C)c1ccc(Nc2c3ccc(NC(=O)CCN4CCCC4)cc3nc3cc(NC(=O)CCN4CCCC4)ccc23)cc1`, the IC50 in data set [1] worked out at 5510 nM; in [2], 12700 nM; in data set [3], 8330 nM; in data set [4], 9700 nM. For the same compound, the selectivity ratio in data set [5] is 0.7; in data set [6] it was 1.5; in data set [7], 0.9.
On to `CN(C)CCCN1C(=O)c2ccc3c4c(c(NCc5cn(CCO[C@@H]6O[C@H](CO)[C@@H](O)[C@H](O)[C@H]6O)nn5)cc(c24)C1=O)C(=O)N(CCCN(C)C)C3=O`, for which the outcome in data set [8] was Active. Moreover, the half-inhibitory concentration (IC50) in data set [2] is 537 nM; in data set [3], 710 nM; in data set [4], 275 nM. Also, the selectivity ratio in [7] was 2.6. Besides, the Drug uptake result in [9], in [10], in data set [11] and in [12] was “Active” throughout. The NOAEL in data set [13] was found to be 100 µM. The LC50 at 96 h in data set [14] was more than 1 mM. Also, the ΔTm in data set [15] is 10 °C.
On to `CCCNc1cc2c3c(ccc4c3c1C(=O)N(CCCN(C)C)C4=O)C(=O)N(CCCN(C)C)C2=O`, for which the result in data set [8] was Active. For the same compound, the values for the 50% inhibitory concentration (IC50) in data set [2], in data set [3] and in data set [4] were 34 nM, 360 nM and 91 nM, respectively. Further, the selectivity ratio in [7] is 4. The Drug uptake result in data set [9], in data set [10], in data set [11] and in data set [12] was “Active” throughout. Moreover, the NOAEL in data set [13] was 100 µM. In [16], the MTC is 1000 µM. Also, the LC50 in data set [17] worked out at 410 µM. For the same compound, in [15], the ΔTm came out at 19 °C.
For `NCCOc1cc(C(=O)Nc2cc(OCCN)c3ccccc3n2)nc(C(=O)Nc2cc(OCCN)c3ccccc3n2)c1` [PYRIDOSTATIN], the IC50 in data set [1] was 7820 nM; in data set [2], 5000 nM; in data set [3] it was 5380 nM; in data set [4], 2650 nM. The selectivity ratio in data set [5] came out at 1.1; in data set [6], 0.7; in data set [7] it was 2.
As for `C[n+]1ccc(-c2c3nc(c(-c4cc[n+](C)cc4)c4ccc([nH]4)c(-c4cc[n+](C)cc4)c4nc(c(-c5cc[n+](C)cc5)c5ccc2[nH]5)C=C4)C=C3)cc1`, the 50% inhibitory concentration (IC50) was more than 10000 nM in [1], 20800 nM in data set [2], more than 25000 nM in data set [3] and more than 25000 nM in [4]. For the same compound, in data set [5], the selectivity ratio is more than 1.7.
In the case of `CN(C)CCCN1C(=O)c2ccc3c4c(c(NCc5cn([C@@H]6O[C@H](CO)[C@@H](O)[C@H](O)[C@H]6O)nn5)cc(c24)C1=O)C(=O)N(CCCN(C)C)C3=O`, the IC50 in data set [1] worked out at 24 nM; in data set [2], 244 nM; in data set [3], 1150 nM; in data set [4], 1350 nM. In addition, the selectivity ratio in [7] was determined as 0.9. For the same compound, the NOAEL in data set [13] amounted to 100 µM. Moreover, in [14], the median lethal concentration (LC50) at 96 h was more than 1 mM.
In the case of `CCCCCCCCCCCCCCCCOP(=O)([O-])OCC[N+](C)(C)C` [MILTEFOSINE], the half-inhibitory concentration (IC50) in data set [2] was 6070 nM.
On to `C[C@H]1O[C@@H](n2cc(CNc3cc4c5c(ccc6c5c3C(=O)N(CCCN(C)C)C6=O)C(=O)N(CCCN(C)C)C4=O)nn2)[C@H](O)[C@@H](O)[C@@H]1O`, for which the IC50 in data set [1] was determined as 17 nM; in [2], 184 nM; in data set [3], 910 nM; in data set [4], 225 nM. The selectivity ratio in data set [5] was determined as 4.9; in data set [6] it was 53.5; in data set [7] it was 4. Further, in data set [13], the NOAEL was determined as 100 µM. For the same compound, the 50% lethal concentration (LC50) in data set [17] came to 170 µM.
For the compound `CN(C)CCCN1C(=O)c2ccc3c4c(c(NCc5cn(CCO[C@H]6O[C@H](CO)[C@@H](O)[C@H](O)[C@@H]6O)nn5)cc(c24)C1=O)C(=O)N(CCCN(C)C)C3=O`, the IC50 amounted to 21 nM in data set [1], 306 nM in data set [2], 810 nM in data set [3] and 180 nM in data set [4]. Moreover, the selectivity ratio in [5] was 2.6; in [6], 38.6; in data set [7] it was 4.5. In data set [13], the NOAEL worked out at 100 µM. Also, the LC50 at 96 h in data set [14] is more than 1 mM.
Consider `CC(=O)N[C@@H]1[C@@H](O)[C@H](O)[C@@H](CO)O[C@H]1n1cc(CNc2cc3c4c(ccc5c4c2C(=O)N(CCCN(C)C)C5=O)C(=O)N(CCCN(C)C)C3=O)nn1`, for which the IC50 in data set [1] is 89 nM; in data set [2] it was 1040 nM; in data set [3], 510 nM; in data set [4], 360 nM. The selectivity ratio in data set [5] worked out at 0.5; in [6], 5.7; in data set [7] it was 1.4. Besides, the NOAEL in data set [13] came to 100 µM. The LC50 at 96 h in data set [14] was more than 1 mM.

By IC50 is commonly meant the concentration needed to halve the response being measured. As usually defined, the NOAEL is the highest tested level that showed no adverse finding. The LC50 is the concentration lethal to half of the exposed cells or organisms. The term ΔTm denotes the change in melting temperature against a reference sample.

The values above are taken from ChEMBL document CHEMBL4024795, “G-Quadruplex Identification in the Genome of Protozoan Parasites Points to Naphthalene Diimide Ligands as New Antiparasitic Agents” (J Med Chem, 2018).
